Assay type in all cases: functional
In one experiment the test system is Streptococcus pneumoniae. The experiment in a line: Minimum inhibitory concentration against Streptococcus pneumoniae A9585. In short, it runs like this:
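Broth microdilution following NCCLS recommendations, using Todd Hewitt broth for streptococci; final inoculum approx. 5×10^5 cfu/mL; incubation 35 °C for 18 h in 5% CO₂. MIC read as the lowest drug concentration preventing growth, µg/mL.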

The subject of another experiment is Enterococcus faecalis. Description: Minimum inhibitory concentration against Enterococcus faecalis A20688. In short, it runs like this:
(§1)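 Broth microdilution per NCCLS guidance in Mueller-Hinton medium; final inoculum about 5×10^5 cfu/mL; plates incubated 18 h at 35 °C in ambient air. MIC taken as the lowest drug concentration preventing visible growth, in µg/mL.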

The subject of experiment [1] is Staphylococcus aureus. The experiment in a line: Minimum inhibitory concentration against Staphylococcus aureus A15090. In short, it runs like this:
(§2)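 Broth microdilution per NCCLS guidance in Mueller-Hinton medium. Final inoculum about 5×10^5 cfu/mL. Plates incubated at 35 °C for 18 h in ambient air. MIC taken as the lowest drug concentration that prevented visible growth.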

Experiment [2] deals with Staphylococcus aureus. The experiment in a line: Minimum inhibitory concentration against heterogeneously methicillin-resistant Staphylococcus aureus A27218. The essentials:
as §2

Experiment [3] relates to Staphylococcus aureus. The experiment in a line: Minimum inhibitory concentration against homogeneously methicillin-resistant Staphylococcus aureus A27223. In short, it runs like this: as §2
The subject of a further experiment is Enterococcus faecium. The experiment in a line: Minimum inhibitory concentration against Enterococcus faecium A24885. The essentials:
as §1

Experiment [4] concerns Staphylococcus aureus. The experiment in a line: Minimum inhibitory concentration against Staphylococcus aureus A15090 in the presence of 50% calf serum. The essentials:
(§3)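 Broth microdilution per NCCLS guidance in Mueller-Hinton medium supplemented with 50% calf serum. Final inoculum about 5×10^5 cfu/mL. Incubated at 35 °C for 18 h in ambient air. MIC read as the lowest drug concentration that prevented visible growth.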

The subject of experiment [5] is Staphylococcus aureus. Description: Minimum inhibitory concentration against homogeneously methicillin-resistant Staphylococcus aureus A27223 in the presence of 50% calf serum. In short, it runs like this: as §3
The subject of experiment [6] is Staphylococcus aureus. The experiment in a line: Minimum inhibitory concentration against heterogeneously methicillin-resistant Staphylococcus aureus A27218 in the presence of 50% calf serum. The essentials:
as §3

≈ marks a conversion by molar mass, not a printed value.

By MIC is commonly meant the least concentration at which growth counts as inhibited. For the compound `CC(=O)NC[C@H]1CN(c2ccc(N3CCCCN3C(C)=O)c(F)c2)C(=O)O1`, the MIC with Streptococcus pneumoniae is 4 µg/mL (≈ 10.6 µM); in the experiment on Enterococcus faecalis it was 32 µg/mL (≈ 84.6 µM); against Staphylococcus aureus [1] it was 32 µg/mL (≈ 84.6 µM); against Staphylococcus aureus [2] it was 32 µg/mL (≈ 84.6 µM); against Staphylococcus aureus [3], 16 µg/mL (≈ 42.3 µM); in the experiment with Enterococcus faecium it was 32 µg/mL (≈ 84.6 µM).

Consider `CC(=O)NC[C@H]1CN(c2ccc(N3CC(C)=C(C)CO3)cc2)C(=O)O1`, for which the MIC against Streptococcus pneumoniae is 8 µg/mL (≈ 23.2 µM); with Enterococcus faecalis, 16 µg/mL (≈ 46.3 µM); against Staphylococcus aureus [1] it was 4 µg/mL (≈ 11.6 µM); against Staphylococcus aureus [2] it was 8 µg/mL (≈ 23.2 µM); against Staphylococcus aureus [3], 4 µg/mL (≈ 11.6 µM); with Enterococcus faecium, 8 µg/mL (≈ 23.2 µM).

Turning to `CC(=O)NC[C@H]1CN(c2ccc(NO)cc2)C(=O)O1`, the MIC came out at 4 µg/mL (≈ 15.1 µM) with Streptococcus pneumoniae; 8 µg/mL (≈ 30.2 µM) against Enterococcus faecalis; 0.5 µg/mL (≈ 1.88 µM) with Staphylococcus aureus [1]; 4 µg/mL (≈ 15.1 µM) with Staphylococcus aureus [2]; 2 µg/mL (≈ 7.54 µM) in the experiment on Staphylococcus aureus [3]; 4 µg/mL (≈ 15.1 µM) against Enterococcus faecium.

With `CC(=O)NC[C@H]1CN(c2ccc([N+](=O)[O-])c(F)c2)C(=O)O1`, the minimum inhibitory concentration (MIC) against Streptococcus pneumoniae was 64 µg/mL (≈ 215 µM); with Enterococcus faecalis, above 128 µg/mL; against Staphylococcus aureus [1], above 128 µg/mL; in the experiment on Staphylococcus aureus [2], 128 µg/mL (≈ 431 µM); with Staphylococcus aureus [3], 128 µg/mL (≈ 431 µM); with Enterococcus faecium, above 128 µg/mL.

As to `CC(=O)NC[C@H]1CN(c2ccc(N3CCC=N3)c(F)c2)C(=O)O1`, the MIC came to 1 µg/mL (≈ 3.12 µM) against Streptococcus pneumoniae; 2 µg/mL (≈ 6.24 µM) in the experiment with Enterococcus faecalis; 1 µg/mL (≈ 3.12 µM) in the experiment on Staphylococcus aureus [1]; 1 µg/mL in the experiment on Staphylococcus aureus [4]; 1 µg/mL in the experiment with Staphylococcus aureus [5]; 1 µg/mL (≈ 3.12 µM) with Staphylococcus aureus [2]. Moreover, the MIC came out at 1 µg/mL in the experiment on Staphylococcus aureus [6], 1 µg/mL (≈ 3.12 µM) in the experiment on Staphylococcus aureus [3] and 4 µg/mL (≈ 12.5 µM) against Enterococcus faecium.

As for `CC(=O)NC[C@H]1CN(c2ccc(N)cc2)C(=O)O1`, the MIC turned out to be 16 µg/mL (≈ 64.2 µM) with Streptococcus pneumoniae; 128 µg/mL (≈ 513 µM) in the experiment with Enterococcus faecalis; 16 µg/mL (≈ 64.2 µM) against Staphylococcus aureus [1]; 128 µg/mL (≈ 513 µM) in the experiment on Staphylococcus aureus [2]; 64 µg/mL (≈ 257 µM) with Staphylococcus aureus [3]; 128 µg/mL (≈ 513 µM) against Enterococcus faecium.

With `CC(=O)NC[C@H]1CN(c2ccc(N3OC4C=CC3CC4)cc2)C(=O)O1` (stereo not given in full), the MIC came to 16 µg/mL (≈ 46.6 µM) against Streptococcus pneumoniae; 32 µg/mL (≈ 93.2 µM) in the experiment with Enterococcus faecalis; 16 µg/mL (≈ 46.6 µM) in the experiment with Staphylococcus aureus [1]; 8 µg/mL (≈ 23.3 µM) in the experiment on Staphylococcus aureus [2]; 4 µg/mL (≈ 11.6 µM) in the experiment with Staphylococcus aureus [3]; 16 µg/mL (≈ 46.6 µM) with Enterococcus faecium.

In the case of `CC(=O)NC[C@H]1CN(c2ccc(N3CC=CCO3)cc2)C(=O)O1`, the MIC worked out at 2 µg/mL (≈ 6.3 µM) in the experiment on Streptococcus pneumoniae; 4 µg/mL (≈ 12.6 µM) against Enterococcus faecalis; 1 µg/mL (≈ 3.15 µM) in the experiment with Staphylococcus aureus [1]; 1 µg/mL with Staphylococcus aureus [4]; 1 µg/mL in the experiment on Staphylococcus aureus [5]; 2 µg/mL (≈ 6.3 µM) against Staphylococcus aureus [2]. In addition, the MIC with Staphylococcus aureus [6] was 2 µg/mL; against Staphylococcus aureus [3], 1 µg/mL (≈ 3.15 µM); against Enterococcus faecium it was 2 µg/mL (≈ 6.3 µM).

In the case of `CC(=O)NC[C@H]1CN(c2ccc(N=O)cc2)C(=O)O1`, the minimal inhibitory concentration (MIC) with Streptococcus pneumoniae is 1 µg/mL (≈ 3.8 µM); in the experiment on Enterococcus faecalis it was 4 µg/mL (≈ 15.2 µM); with Staphylococcus aureus [1], 2 µg/mL (≈ 7.6 µM); in the experiment with Staphylococcus aureus [2], 2 µg/mL (≈ 7.6 µM); with Staphylococcus aureus [3], 1 µg/mL (≈ 3.8 µM); in the experiment on Enterococcus faecium it was 2 µg/mL (≈ 7.6 µM).

On to `CC(=O)NC[C@H]1CN(c2ccc(N3CCCN3C(C)=O)c(F)c2)C(=O)O1`, for which the minimal inhibitory concentration (MIC) in the experiment on Streptococcus pneumoniae came out at 0.5 µg/mL (≈ 1.37 µM); with Enterococcus faecalis, 32 µg/mL (≈ 87.8 µM); against Staphylococcus aureus [1], 32 µg/mL (≈ 87.8 µM); in the experiment with Staphylococcus aureus [2] it was 32 µg/mL (≈ 87.8 µM); in the experiment with Staphylococcus aureus [3] it was 16 µg/mL (≈ 43.9 µM); with Enterococcus faecium, 32 µg/mL (≈ 87.8 µM).

Regarding `CC(=O)NC[C@H]1CN(c2ccc([N+](=O)[O-])cc2)C(=O)O1`, the MIC against Streptococcus pneumoniae stood at 2 µg/mL (≈ 7.16 µM); against Enterococcus faecalis it was 4 µg/mL (≈ 14.3 µM); in the experiment with Staphylococcus aureus [1] it was 0.5 µg/mL (≈ 1.79 µM); with Staphylococcus aureus [2] it was 2 µg/mL (≈ 7.16 µM); in the experiment with Staphylococcus aureus [3], 1 µg/mL (≈ 3.58 µM); with Enterococcus faecium, 4 µg/mL (≈ 14.3 µM).

On to `CC(=O)NC[C@H]1CN(c2ccc(N3CCN(C(=O)CO)CC3)c(F)c2)C(=O)O1` [EPEREZOLID], for which the MIC against Streptococcus pneumoniae is 0.5 µg/mL (≈ 1.27 µM); in the experiment with Enterococcus faecalis it was 2 µg/mL (≈ 5.07 µM); against Staphylococcus aureus [1], 1 µg/mL (≈ 2.54 µM); with Staphylococcus aureus [2], 1 µg/mL (≈ 2.54 µM); with Staphylococcus aureus [3] it was 1 µg/mL (≈ 2.54 µM); against Enterococcus faecium it was 2 µg/mL (≈ 5.07 µM).

Take `CC(=O)NC[C@H]1CN(c2ccc(N3CCOCC3)c(F)c2)C(=O)O1` [LINEZOLID]: the MIC was determined as 1 µg/mL (≈ 2.96 µM) in the experiment on Staphylococcus aureus [1] and 2 µg/mL (≈ 5.93 µM) against Enterococcus faecium.

These data come from ChEMBL document CHEMBL1139591, “Synthesis and antibacterial activity of dihydro-1,2-oxazine and 2-pyrazoline oxazolidinones: novel analogs of linezolid” (2005).
